Cl transport mod – modulates chloride dependent transport by human KCC2. 190,000 compounds, 2.2% hits. KCC2 cells, thallium flux FluoZin-2 fluorescence. B-score of Tl+ flux slope (higher = more flux/activation; lower = inhibition) at 10 µM;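 active = thallium flux slope and its plate-corrected score both differing from the plate sample mean at a set confidence after two filtering rounds, in either direction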;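 note: slope of fluorescence scaled to starting intensity during 10 to 20 s after thallium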
DTT redox prof – compounds producing H2O2 with reducing agent – biochemical, NIH compound library profiling, artefact control for MLSCN library redox annotation, primary screen; DTT-dependent redox cycling H2O2, phenol red/HRP absorbance; 100% = 100 µM peroxide control, 0% = buffer; activation, % at 10 µM; 200,000 compounds, 0.03% hits;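 active = activation of at least 50% relative to the plate's high and low controls in the primary single-dose screen; inactive = activation below 50%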;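 note: compound incubated with DTT at 0.8 mM final as the reducing agent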
p97 ATPase inh – inhibitors of human p97 ATPase. recombinant p97 ATPase, Kinase-Glo ATP luminescence, 3 h. inhibition, % at 8 µM. 220,000 compounds, 0.42% hits. AID 1481; in the data active = inhibition above about 15%;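 note: 0% = DMSO vehicle and 100% = wells lacking enzyme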
MDM2 E3 inh – Mdm2 E3 ligase (human) inhibition; signal enhancement, % at 5 µM; Q00987; 210,000 compounds, 0.11% hits; cell-based MDM2 ubiquitination luciferase reporter, 2 h; 0 = plate control, 100 = twice control, blank-subtracted; AID 1230;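 active = signal enhancement of 30% or more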;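 note: luminescence tracks abundance of the self-degrading MDM2-luciferase fusion protein; higher signal means inhibition of MDM2 E3 ligase activity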
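Timing – 2 h compound exposure at 37 °C · Assay system – mammalian cells stably expressing self-ubiquitinating, self-degrading MDM2 E3–luciferase fusion · Amount – 2000 cells seeded into each well · Measure – % luminescence enhancement versus blank-corrected plate control mean · Measured by – SteadyLite luminescence, 15 min reagent step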
ROMK primary – modulators of human ROMK potassium channel; P48048; Tet-inducible ROMK, thallium flux fluorescence; actives lie on both sides; B-score at 10 µM; 130,000 compounds, 2% hits; AID 1918;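 active = signal ratio slope over the read window, or its plate-corrected B-score, at least 3 SD from the plate mean, either direction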;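 note: B-score of the F/F0 ratio slope over 7 to 12 s after thallium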
PKD1 kinase inh – blocks activity of human protein kinase D1. Q15139. PKD1 kinase fluorescence polarization assay. inhibition, % (test concentration not listed). 200,000 compounds, 0.056% hits; in the data active = inhibition above about 50%
Target sequence (Q15139 whole entry, looked up): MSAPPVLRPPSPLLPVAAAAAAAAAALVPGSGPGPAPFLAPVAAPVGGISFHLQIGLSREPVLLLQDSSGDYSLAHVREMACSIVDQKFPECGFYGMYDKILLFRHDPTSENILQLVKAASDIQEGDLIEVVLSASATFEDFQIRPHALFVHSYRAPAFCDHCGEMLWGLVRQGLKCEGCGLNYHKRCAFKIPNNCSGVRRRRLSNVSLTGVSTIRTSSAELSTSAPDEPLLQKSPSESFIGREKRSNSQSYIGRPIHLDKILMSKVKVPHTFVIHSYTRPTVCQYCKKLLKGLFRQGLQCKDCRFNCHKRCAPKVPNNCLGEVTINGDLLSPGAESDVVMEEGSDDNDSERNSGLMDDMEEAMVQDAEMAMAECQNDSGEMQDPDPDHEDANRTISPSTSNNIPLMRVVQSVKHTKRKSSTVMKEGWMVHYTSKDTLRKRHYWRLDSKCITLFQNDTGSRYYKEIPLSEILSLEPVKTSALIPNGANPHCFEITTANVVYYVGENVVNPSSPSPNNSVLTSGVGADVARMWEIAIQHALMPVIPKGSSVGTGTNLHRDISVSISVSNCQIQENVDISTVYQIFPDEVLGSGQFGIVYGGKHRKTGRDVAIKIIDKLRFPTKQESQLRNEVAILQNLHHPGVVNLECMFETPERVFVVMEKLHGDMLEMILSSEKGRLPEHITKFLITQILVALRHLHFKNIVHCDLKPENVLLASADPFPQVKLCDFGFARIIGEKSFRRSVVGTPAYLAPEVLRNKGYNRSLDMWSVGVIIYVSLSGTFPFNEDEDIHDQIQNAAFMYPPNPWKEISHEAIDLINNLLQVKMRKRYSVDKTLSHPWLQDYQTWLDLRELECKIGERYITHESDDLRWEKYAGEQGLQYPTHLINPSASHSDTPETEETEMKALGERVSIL
ROMK hit retest – retested hit modulating human ROMK potassium channel; ROMK thallium flux, fluorescence ratio; hits give low values; 3,000 compounds, 54% hits; AID 1917; normalized thallium flux (F/F0 slope) at 10 µM; shares compounds with ROMK primary;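 active = Flux at 10 µM at least 3 SD below or above vehicle control mean in one or both replicates; inconclusive = no clear call, values can overlap the other calls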
Active calls of the source: *; ? = inconclusive; / = no result given. Only some compounds are listed: those with a hit (about 3.4% of all), similar ones and a draw of the others.

SMILES | Cl transport mod | DTT redox prof | p97 ATPase inh | MDM2 E3 inh | ROMK primary | PKD1 kinase inh | ROMK hit retest
C=CCN1C(=O)C2(C(C(=O)OCC)=C(N)Oc3ccccc32)c2c1c1ccccc1oc2=O (configuration not stated) | -0.0286 | 0.2 | -1.7 | -10.3 | / | -0.1 | /
O=C1NC(=O)C(=Cc2cn(CCOc3ccc4c(c3)OCO4)c3ccccc23)C(=O)N1 | -1.08 | 6.2 | 6.9 | -12.5 | -5.61* | 5.5 | ?
CCOc1ccc(N2C(=O)NC(=O)/C(=C\c3ccc(N4CCCCC4)o3)C2=O)cc1 | -1.07 | 0.5 | 3.8 | -0.1 | / | -10.6 | 0.044*
Fc1ccccc1CCNCc1cccc2ccccc12 | 0.796 | 0.5 | 2.7 | -12.8 | -3.61* | -9.8 | 0.0567*
Cc1cc2ccccc2c(=O)n1CC(=O)NCC(=O)N1CCC2(CC1)OCCO2 | / | -1.4 | 3.6 | 23.7 | -1.75 | -1.9 | /
COc1ccc(C2SCC(=O)Nc3c2c(C)nn3-c2ccccc2)cc1OC (configuration not stated) | 0.444 | 2.3 | -1.5 | -21.5 | / | -4.3 | /
C=CCN1C(=O)/C(=C/c2cc(C)n(-c3cccnc3)c2C)C(=O)NC1=S | 0.455 | 0.7 | 7.2 | -12.2 | -2.85* | -11.1 | 0.0669*

Assay outcomes as filed in PubChem BioAssay.
